# Screening results as filed in PubChem BioAssay.
# Sampled rows, rich in hits. Any-hit rate of the full collection: about 6.4%.
# WT yeast gro inh: growth inhibition of WT yeast, mitochondrial fusion screen; mitochondrial fusion phenotypic screen, WT strain; inhibition, % at 10 µM; 2.1% of 190,000 active; in the data active = inhibition above about 58%; tested in S. cerevisiae
# CHOP inhibitor: inhibitors of CHOP induction in ER stress response; CHO-K1 CHOP-promoter luciferase, tunicamycin-induced, 15-18 h; inhibition, % at 10 µM; 3.8% of 220,000 active; AID 2732;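 active = compounds that reduced the stress-induced luciferase reporter signal by more than about 70% of percent inhibition, limit read from the data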;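 also: 0% = tunicamycin plus vehicle and 100% = wells without tunicamycin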
# Tb MetRS inh: blocks T. brucei methionyl-tRNA synthetase activity; inhibition, % at 11.9 µM; purified T. brucei MetRS, ATP depletion, Kinase-Glo luminescence; AID 624268; 0.4% of 360,000 active;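 active = inhibition above a per-plate cutoff of the control wells' mean inhibition plus 3 SD, cut at about 5.5% in these data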;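 also: 0% = DMSO wells median and 100% = median of wells with control inhibitor compound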
#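 Dosing: 11.9 µM compound single dose, 0.9% DMSO; Assay system: purified T. brucei MetRS enzyme; Measured by: Kinase-Glo luciferase luminescence reporting remaining unconsumed ATP; Schedule: 15 min plus 2 h at 25 °C.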
# NR3A LBD binder: modulates the human NR3A ligand-binding domain | NR3A LBD differential scanning fluorimetry, Tm shift; 0% = protein alone, 100% = glycine-bound protein | Tm shift relative to glycine control, % at 25 µM | 2.5% of 340,000 active | AID 1259313;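 active = melting temperature shift of at least 10% of the positive control shift, at one fixed dose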
# MPTP inh: inhibitors of mitochondrial permeability transition pore | inhibition, % at 10 µM | isolated mouse mitochondria, Ca2+ swelling absorbance, 30 min | 1.4% of 360,000 active;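 active = inhibition of 50% or more, scaled per plate between neutral and stimulator controls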;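 also: 0% = DMSO wells given calcium and 100% = 1 mM EGTA wells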
# EBV gp42 block: blocks Epstein-Barr virus glycoprotein 42 binding; Q1HVG2; Fluorescence polarization binding assay, mP read-out; inhibition, % (tested at 21.74 µM); 0.42% of 220,000 active; AID 1085; in the data active = inhibition above about 50%
# Target sequence (Q1HVG2 whole entry, looked up): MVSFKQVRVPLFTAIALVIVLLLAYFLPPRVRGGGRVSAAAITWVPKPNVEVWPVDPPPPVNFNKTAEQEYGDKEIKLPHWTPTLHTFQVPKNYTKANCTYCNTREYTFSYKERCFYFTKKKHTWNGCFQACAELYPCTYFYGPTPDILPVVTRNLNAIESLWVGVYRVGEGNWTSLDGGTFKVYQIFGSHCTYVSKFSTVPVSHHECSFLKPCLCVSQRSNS
# CHOP confirm: confirmation of CHOP induction inhibitors. shares compounds with CHOP inhibitor. CHO-CHOP promoter luciferase reporter, tunicamycin-induced, luminescence. inhibition, % at 10 µM. AID 504437. 45% of 2,100 active;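 active = mean of three repeat readings of reporter signal inhibition above a set limit, cut at about 70% in these data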;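 also: 0% = tunicamycin plus vehicle and 100% = wells lacking tunicamycin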
# The depositor's hits bear a star; nt = not tested or not shown.
SMILES,WT yeast gro inh,CHOP inhibitor,Tb MetRS inh,NR3A LBD binder,MPTP inh,EBV gp42 block,CHOP confirm
FC(F)(F)c1cccc(C2NCc3ccccc3-n3cccc32)c1 (centres undefined),nt,nt,-1,1,2,nt,nt
Cc1ccccc1-n1c(C)cc(/C=C2/C(=O)NC(=O)N(Cc3ccco3)C2=O)c1C,20,14,0,-2,6,-15,nt
Cc1ccc(/C=C2\C(=O)NC(=O)N(Cc3ccccc3Cl)C2=O)o1,-10,105*,1,1,11,-11,-28
CCN(CC)c1ccc(N=Cc2c(O)n(CCc3ccc(OC)c(OC)c3)c(=O)[nH]c2=O)cc1,34,33,-2,5,0,83*,nt
FC(F)(F)c1ccc(CNCCc2c[nH]c3ccccc23)cc1,nt,nt,-1,2,2,nt,nt
Clc1ccc(CSC(Cn2ccnc2)c2ccc(Cl)cc2Cl)cc1 (centres undefined),84,108*,0,-34,6,4,49
O=c1c2ccccc2nc(-c2ccccc2)n1-c1ccccc1,nt,-17,0,1,1,-1,nt
Cc1ccc(N2C(=O)NC(=O)/C(=C\C=C\c3ccco3)C2=O)cc1,nt,106*,2,0,1,-154,132*
C[C@@H]1CN([C@@H](C)CO)C(=O)CCCn2nncc2CO[C@H]1CN(C)C(=O)Oc1ccccc1,nt,nt,-1,nt,-1,nt,nt
C=C1C(=O)O[C@@H]2C[C@@H](C)[C@@H]3C4OC4C(=O)[C@@]3(C)[C@@H](O)[C@H]12 (some centres undefined),nt,107*,0,-3,0,-12,110*
CCOC(=O)c1c(C)n(Cc2ccco2)c2ccc(OC)cc12,1,45,0,1,-8,10,nt
C[C@H]1CC[C@@H]2[C@@H](C)[C@H]3[C@H](C[C@H]4[C@@H]5CC=C6C[C@@H](O[C@@H]7O[C@H](CO)[C@H](O)[C@H](O[C@@H]8O[C@H](CO)[C@@H](O)[C@H](O)[C@H]8O)[C@H]7O[C@@H]7O[C@@H](C)[C@H](O)[C@@H](O)[C@H]7O)CC[C@]6(C)[C@H]5CC[C@]34C)N2C1,-14,106*,-1,-5,-2,-36,-62
COc1ccc(CCNCc2ccccc2)cc1,nt,nt,1,0,0,nt,nt
c1ccc(Cn2ccnc2)cc1,1,8,-1,-4,1,5,nt
CC1(C)C[C@H]2C=C(C=O)[C@]3(C=O)C[C@]3(C)[C@H]2C1,80,109*,0,-4,-2,0,128*
COC(=O)c1c(C)[nH]c(C(=O)C(C)[N+]23CCN(CC2)CC3)c1C (centres undefined),-12,-1,0,0,-1,-12,nt
C[C@]12CC[C@H](O)CC1=CC(=O)C1C2CC[C@]2(C)C(=O)CCC12 (some centres undefined),nt,nt,0,3,2,nt,nt
O=c1[nH]c(CN2CCNCC2)nc2ccccc12,16,98*,0,1,-6,-2,-84
Cc1ccc(N2C(=O)NC(=O)/C(=C\C=C\c3ccco3)C2=O)cc1C,-7,110*,0,2,-4,-146,104*
COC(=O)C1=C(c2ccc(S(C)(=O)=O)cc2)C[C@@H]2CC[C@H]1N2C,nt,nt,0,-1,0,nt,nt
CC1=Nc2ccccc2/C1=C/c1c(O)[nH]c(=O)[nH]c1=O,nt,nt,0,1,5,nt,nt
O=c1[nH]c(=O)n(Cc2ccco2)c(O)c1C=NC1CCN(Cc2ccccc2)CC1,nt,7,0,-1,0,-7,nt
Cc1ccc(/C=C2\C(=O)NC(=O)N(CCc3ccc(F)cc3)C2=O)o1,-7,105*,0,1,5,-21,-20
Oc1ccc2c3c1O[C@H]1c4[nH]c5c(c4C[C@@]4(O)[C@@H](C2)N(CC2CC2)CC[C@]314)C[C@@]1(O)[C@H]2Cc3ccc(O)c4c3[C@@]1(CCN2CC1CC1)[C@H]5O4,nt,-19,nt,nt,nt,nt,nt
O=C1NC(=O)N(Cc2ccco2)C(=O)/C1=C/C=C/c1ccco1,nt,108*,0,2,0,-129,140*
SMILES,WT yeast gro inh,CHOP inhibitor,Tb MetRS inh,NR3A LBD binder,MPTP inh,EBV gp42 block,CHOP confirm
Cc1ccc2c(c1)CC1(CN2C)C(=O)NC(=O)N(CCC2=CCCCC2)C1=O (centres undefined),14,107*,0,-1,-2,-3,25
O=C(c1cc(C(=O)NCc2ccc(Cl)cc2)c(=O)n(Cc2ccc(Cl)cc2)c1)c1cc(F)ccc1O,24,37,0,18*,33,-32,nt
COCCCNC(=O)c1c(N)n(Cc2ccco2)c2nc3ccccc3nc12,nt,6,0,1,2,8,nt
O=C1NC(=O)N(Cc2ccccc2Cl)C(=O)/C1=C/c1cccs1,0,106*,0,-1,13,-3,-30
COC(=O)C1=C(c2ccc(-c3ccccc3)c(F)c2)C[C@@H]2CC[C@H]1N2C(=O)N1CCC(C)CC1,nt,nt,0,4,5,nt,nt
CN1C(=O)NC(=O)/C(=C\C=C\c2ccccc2[N+](=O)[O-])C1=O,-7,99*,nt,-4,nt,-21,-27
O=c1[nH]c(=O)n(-c2cccc3ccccc23)c(O)c1/C=N/N1CCCCC1,nt,6,-1,0,-3,-12,nt
O=C1NC(=O)N(c2ccc3c(c2)OCO3)C(=O)/C1=C/c1cccs1,2,106*,-1,0,3,-14,-17
CC(C)CCn1c(N)c(C(=O)NCc2cccs2)c2nc3ccccc3nc21,39,96*,0,18*,4,-6,nt
O=C1CC(N2CCC(n3c(=O)[nH]c4ccccc43)CC2)C(=O)N1c1ccc(F)cc1 (centres undefined),-4,-9,-1,0,-3,7,nt
CN1/C(=C\C=Nc2ccccc2)C(C)(C)c2ccccc21,-8,31,0,1,4,-10,nt
Cn1c(=O)c2c(nc(-c3ccc(N(CCCl)CCCl)cc3)n2C)n(C)c1=O,nt,nt,0,1,0,nt,nt
CC(C)OCCCNC(=O)c1c(N)n(Cc2cccs2)c2nc3ccccc3nc12,13,105*,1,5,2,-5,58
O=C1NCN(c2ccccc2)C12CCNCC2,-2,101*,1,-3,-3,4,10
CN1/C(=C\C=C\C2=[N+](C)c3ccc4ccccc4c3C2(C)C)C(C)(C)c2ccccc21,16,108*,nt,nt,nt,97*,125*
CCCCCCCn1c(=O)c(C(=O)Nc2cnccn2)c(O)c2ccccc21,nt,98*,0,2,-6,9,116*
CCOC(=O)c1c(-c2ccc(OC)cc2)oc2ccc(OC(=O)N(C)C)cc12,9,9,0,1,-1,-7,nt
N=Cc1c(O)n(-c2ccc(C34CC5CC(CC(C5)C3)C4)cc2)c(=O)[nH]c1=O,-1,81*,-1,-9,-1,-91,nt
